Reference: ChEMBL document CHEMBL1156261, “Evaluation of substituted N,N'-diarylsulfonamides as activators of the tumor cell specific M2 isoform of pyruvate kinase” (J Med Chem, 2010)
Calls of active or inactive are those of the source. No rule for the calls is given here.

Each molecule was assayed against Pyruvate kinase PKLR (Homo sapiens) (UniProt P30613) (assay: Activation of PKL assessed as ATP product formation by luminescent pyruvate kinase-luciferase coupled assay relative to control).
Set-up: concentration or dose not given beside the values
Procedure, shortened: (§1)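 Luciferase-coupled ATP production assay run as for PKM2: imidazole pH 7.2 buffer with KCl, MgCl2, Tween 20 and BSA, 0.1 mM ADP, 0.5 mM PEP, 1 h at r.t., Kinase-Glo luminescence. Enzyme final concentrations were PKM1 1 nM, PKL 0.1 nM, PKR 0.1 nM. % activation normalized to DMSO (neutral) and no-enzyme controls.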

Pyruvate kinase PKLR (Homo sapiens), sequence (P30613 whole entry, looked up): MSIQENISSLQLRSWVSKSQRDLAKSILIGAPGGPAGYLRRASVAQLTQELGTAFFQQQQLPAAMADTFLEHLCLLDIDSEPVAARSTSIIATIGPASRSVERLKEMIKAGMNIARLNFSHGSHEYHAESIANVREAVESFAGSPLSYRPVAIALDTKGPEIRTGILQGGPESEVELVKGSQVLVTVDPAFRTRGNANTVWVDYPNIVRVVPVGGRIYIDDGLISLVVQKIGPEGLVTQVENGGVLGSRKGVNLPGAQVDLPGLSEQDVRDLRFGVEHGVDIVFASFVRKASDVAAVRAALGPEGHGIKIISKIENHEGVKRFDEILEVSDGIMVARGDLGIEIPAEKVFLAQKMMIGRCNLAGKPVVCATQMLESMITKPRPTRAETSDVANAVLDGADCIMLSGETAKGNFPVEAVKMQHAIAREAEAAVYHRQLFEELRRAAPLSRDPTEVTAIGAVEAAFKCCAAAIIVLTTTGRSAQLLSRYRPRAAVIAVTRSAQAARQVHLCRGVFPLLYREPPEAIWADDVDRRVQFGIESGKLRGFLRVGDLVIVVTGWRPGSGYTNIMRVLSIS

Row | SMILES | Activity [%]
1 | O=S(=O)(c1cccc(F)c1)N1CCN(S(=O)(=O)c2ccc3c(c2)OCCO3)CC1 | < 30
2 | COc1cccc(S(=O)(=O)N2CCN(S(=O)(=O)c3ccc4c(c3)OCCO4)CC2)c1 | < 30
3 | O=S(=O)(NCCCCNS(=O)(=O)c1c(F)cccc1F)c1ccc2c(c1)OCCO2 | < 30
4 | O=S(=O)(c1ccc2c(c1)OCCO2)N1CCN(S(=O)(=O)c2c(F)ccc(O)c2F)CC1 | < 30
5 | O=C1CN(S(=O)(=O)c2c(F)cccc2F)CCN1S(=O)(=O)c1ccc2c(c1)OCCO2 | < 30
6 | O=S(=O)(NCCCCCNS(=O)(=O)c1c(F)cccc1F)c1ccc2c(c1)OCCO2 | < 30
7 | N#Cc1ccc(S(=O)(=O)N2CCN(S(=O)(=O)c3ccc4c(c3)OCCO4)CC2)cc1 | < 30
8 | O=S(=O)(c1ccc(F)cc1)N1CCN(S(=O)(=O)c2ccc3c(c2)OCCO3)CC1 | < 30

These molecules were tested against Pyruvate kinase PKLR (Homo sapiens) (UniProt P30613) (assay: Activation of PKR assessed as pyruvate formation by fluorescent pyruvate kinase-lactate dehydrogenase coupled assay relative to control).
Set-up: concentration or dose not given beside the values

Row | SMILES | Activity [%]
9 | O=S(=O)(c1cccc(F)c1)N1CCN(S(=O)(=O)c2ccc3c(c2)OCCO3)CC1 | < 30
10 | COc1cccc(S(=O)(=O)N2CCN(S(=O)(=O)c3ccc4c(c3)OCCO4)CC2)c1 | < 30
11 | O=S(=O)(NCCCCNS(=O)(=O)c1c(F)cccc1F)c1ccc2c(c1)OCCO2 | < 30
12 | O=S(=O)(c1ccc2c(c1)OCCO2)N1CCN(S(=O)(=O)c2c(F)ccc(O)c2F)CC1 | < 30
13 | O=C1CN(S(=O)(=O)c2c(F)cccc2F)CCN1S(=O)(=O)c1ccc2c(c1)OCCO2 | < 30
14 | O=S(=O)(NCCCCCNS(=O)(=O)c1c(F)cccc1F)c1ccc2c(c1)OCCO2 | < 30
15 | N#Cc1ccc(S(=O)(=O)N2CCN(S(=O)(=O)c3ccc4c(c3)OCCO4)CC2)cc1 | < 30
16 | O=S(=O)(c1ccc(F)cc1)N1CCN(S(=O)(=O)c2ccc3c(c2)OCCO3)CC1 | < 30

These molecules were tested against T1, Pyruvate kinase PKM (Homo sapiens, UniProt P14618) (assay: Activation of PKM2 assessed as ATP product formation at 57 uM by luminescent pyruvate kinase-luciferase coupled assay relative to fructose-1,6-bis-phosphate).
T1 sequence (P14618 2-531 limits assumed): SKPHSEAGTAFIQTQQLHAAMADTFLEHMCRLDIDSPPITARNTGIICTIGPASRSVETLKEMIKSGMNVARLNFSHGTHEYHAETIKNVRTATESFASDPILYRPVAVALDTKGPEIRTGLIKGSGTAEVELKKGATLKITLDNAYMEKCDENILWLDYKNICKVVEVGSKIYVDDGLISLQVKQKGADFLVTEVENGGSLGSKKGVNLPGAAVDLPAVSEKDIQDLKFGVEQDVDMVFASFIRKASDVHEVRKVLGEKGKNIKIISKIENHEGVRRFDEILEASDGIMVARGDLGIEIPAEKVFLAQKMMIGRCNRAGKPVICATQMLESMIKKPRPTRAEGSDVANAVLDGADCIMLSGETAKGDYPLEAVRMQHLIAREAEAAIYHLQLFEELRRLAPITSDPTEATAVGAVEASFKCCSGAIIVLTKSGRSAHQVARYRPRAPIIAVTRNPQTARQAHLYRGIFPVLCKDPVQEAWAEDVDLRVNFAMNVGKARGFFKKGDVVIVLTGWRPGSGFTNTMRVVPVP
Procedure, shortened: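 Recombinant human PKM2 (0.1 nM final) in 50 mM imidazole pH 7.2, 50 mM KCl, 7 mM MgCl2, 0.01% Tween 20, 0.05% BSA; 0.1 mM ADP, 0.5 mM PEP; 1 h at r.t., then Kinase-Glo luciferase read of ATP formed. Activation % = (c−n)/(n−i)×100 against DMSO and no-enzyme controls; 100% ≈ 2-fold over basal signal. Max response taken at 57 μM; three separate experiments.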

Row | SMILES | Activity [%]
17 | O=S(=O)(c1cccc(F)c1)N1CCN(S(=O)(=O)c2ccc3c(c2)OCCO3)CC1 | 107
18 | COc1cccc(S(=O)(=O)N2CCN(S(=O)(=O)c3ccc4c(c3)OCCO4)CC2)c1 | 90
19 | O=S(=O)(NCCCCNS(=O)(=O)c1c(F)cccc1F)c1ccc2c(c1)OCCO2 | 113
20 | O=S(=O)(c1ccc2c(c1)OCCO2)N1CCN(S(=O)(=O)c2c(F)ccc(O)c2F)CC1 | 95.3
21 | O=C1CN(S(=O)(=O)c2c(F)cccc2F)CCN1S(=O)(=O)c1ccc2c(c1)OCCO2 | 105
22 | O=S(=O)(NCCCCCNS(=O)(=O)c1c(F)cccc1F)c1ccc2c(c1)OCCO2 | 114
23 | N#Cc1ccc(S(=O)(=O)N2CCN(S(=O)(=O)c3ccc4c(c3)OCCO4)CC2)cc1 | 44.1

These molecules were tested against T1, Pyruvate kinase PKM (assay: Activation of PKM1 assessed as pyruvate formation by fluorescent pyruvate kinase-lactate dehydrogenase coupled assay).

Row | SMILES | Activity
24 | O=S(=O)(c1cccc(F)c1)N1CCN(S(=O)(=O)c2ccc3c(c2)OCCO3)CC1 | inactive
25 | COc1cccc(S(=O)(=O)N2CCN(S(=O)(=O)c3ccc4c(c3)OCCO4)CC2)c1 | inactive
26 | O=S(=O)(NCCCCNS(=O)(=O)c1c(F)cccc1F)c1ccc2c(c1)OCCO2 | inactive
27 | O=S(=O)(c1ccc2c(c1)OCCO2)N1CCN(S(=O)(=O)c2c(F)ccc(O)c2F)CC1 | inactive
28 | O=C1CN(S(=O)(=O)c2c(F)cccc2F)CCN1S(=O)(=O)c1ccc2c(c1)OCCO2 | inactive
29 | O=S(=O)(NCCCCCNS(=O)(=O)c1c(F)cccc1F)c1ccc2c(c1)OCCO2 | inactive
30 | N#Cc1ccc(S(=O)(=O)N2CCN(S(=O)(=O)c3ccc4c(c3)OCCO4)CC2)cc1 | inactive
31 | O=S(=O)(c1ccc(F)cc1)N1CCN(S(=O)(=O)c2ccc3c(c2)OCCO3)CC1 | inactive

Each molecule was assayed against Pyruvate kinase PKLR (Homo sapiens) (UniProt P30613) (assay: Activation of PKR assessed as ATP product formation by luminescent pyruvate kinase-luciferase coupled assay relative to control).
Set-up: concentration or dose not given beside the values
Procedure, shortened: as §1

Row | SMILES | Activity [%]
32 | O=S(=O)(c1cccc(F)c1)N1CCN(S(=O)(=O)c2ccc3c(c2)OCCO3)CC1 | < 30
33 | COc1cccc(S(=O)(=O)N2CCN(S(=O)(=O)c3ccc4c(c3)OCCO4)CC2)c1 | < 30
34 | O=S(=O)(NCCCCNS(=O)(=O)c1c(F)cccc1F)c1ccc2c(c1)OCCO2 | < 30
35 | O=S(=O)(c1ccc2c(c1)OCCO2)N1CCN(S(=O)(=O)c2c(F)ccc(O)c2F)CC1 | < 30
36 | O=C1CN(S(=O)(=O)c2c(F)cccc2F)CCN1S(=O)(=O)c1ccc2c(c1)OCCO2 | < 30
37 | O=S(=O)(NCCCCCNS(=O)(=O)c1c(F)cccc1F)c1ccc2c(c1)OCCO2 | < 30
38 | N#Cc1ccc(S(=O)(=O)N2CCN(S(=O)(=O)c3ccc4c(c3)OCCO4)CC2)cc1 | < 30
39 | O=S(=O)(c1ccc(F)cc1)N1CCN(S(=O)(=O)c2ccc3c(c2)OCCO3)CC1 | < 30

The molecules below were run against T1, Pyruvate kinase PKM (assay: Activation of PKM1 assessed as ATP product formation by luminescent pyruvate kinase-luciferase coupled assay).
Procedure, shortened: as §1

Row | SMILES | Activity
40 | O=S(=O)(c1cccc(F)c1)N1CCN(S(=O)(=O)c2ccc3c(c2)OCCO3)CC1 | inactive
41 | COc1cccc(S(=O)(=O)N2CCN(S(=O)(=O)c3ccc4c(c3)OCCO4)CC2)c1 | inactive
42 | O=S(=O)(NCCCCNS(=O)(=O)c1c(F)cccc1F)c1ccc2c(c1)OCCO2 | inactive
43 | O=S(=O)(c1ccc2c(c1)OCCO2)N1CCN(S(=O)(=O)c2c(F)ccc(O)c2F)CC1 | inactive
44 | O=C1CN(S(=O)(=O)c2c(F)cccc2F)CCN1S(=O)(=O)c1ccc2c(c1)OCCO2 | inactive
45 | O=S(=O)(NCCCCCNS(=O)(=O)c1c(F)cccc1F)c1ccc2c(c1)OCCO2 | inactive
46 | N#Cc1ccc(S(=O)(=O)N2CCN(S(=O)(=O)c3ccc4c(c3)OCCO4)CC2)cc1 | inactive
47 | O=S(=O)(c1ccc(F)cc1)N1CCN(S(=O)(=O)c2ccc3c(c2)OCCO3)CC1 | inactive

What follows are molecules tested against Pyruvate kinase PKLR (Homo sapiens) (UniProt P30613) (assay: Activation of PKL assessed as pyruvate formation by fluorescent pyruvate kinase-lactate dehydrogenase coupled assay relative to control).
Set-up: concentration or dose not given beside the values

Row | SMILES | Activity [%]
48 | O=S(=O)(c1cccc(F)c1)N1CCN(S(=O)(=O)c2ccc3c(c2)OCCO3)CC1 | < 30
49 | COc1cccc(S(=O)(=O)N2CCN(S(=O)(=O)c3ccc4c(c3)OCCO4)CC2)c1 | < 30
50 | O=S(=O)(NCCCCNS(=O)(=O)c1c(F)cccc1F)c1ccc2c(c1)OCCO2 | < 30
51 | O=S(=O)(c1ccc2c(c1)OCCO2)N1CCN(S(=O)(=O)c2c(F)ccc(O)c2F)CC1 | < 30
52 | O=C1CN(S(=O)(=O)c2c(F)cccc2F)CCN1S(=O)(=O)c1ccc2c(c1)OCCO2 | < 30
53 | O=S(=O)(NCCCCCNS(=O)(=O)c1c(F)cccc1F)c1ccc2c(c1)OCCO2 | < 30
54 | N#Cc1ccc(S(=O)(=O)N2CCN(S(=O)(=O)c3ccc4c(c3)OCCO4)CC2)cc1 | < 30
55 | O=S(=O)(c1ccc(F)cc1)N1CCN(S(=O)(=O)c2ccc3c(c2)OCCO3)CC1 | < 30
